Converted amounts (≈) assume the structure as drawn.

Broadly, the IC50 is the midpoint of a concentration-inhibition curve. In general, solubility refers to the concentration that dissolves in the medium under given conditions. A word on the bioavailability: it is dose-corrected exposure relative to a reference, in per cent.

serum albumin, sequence (P02768 whole entry): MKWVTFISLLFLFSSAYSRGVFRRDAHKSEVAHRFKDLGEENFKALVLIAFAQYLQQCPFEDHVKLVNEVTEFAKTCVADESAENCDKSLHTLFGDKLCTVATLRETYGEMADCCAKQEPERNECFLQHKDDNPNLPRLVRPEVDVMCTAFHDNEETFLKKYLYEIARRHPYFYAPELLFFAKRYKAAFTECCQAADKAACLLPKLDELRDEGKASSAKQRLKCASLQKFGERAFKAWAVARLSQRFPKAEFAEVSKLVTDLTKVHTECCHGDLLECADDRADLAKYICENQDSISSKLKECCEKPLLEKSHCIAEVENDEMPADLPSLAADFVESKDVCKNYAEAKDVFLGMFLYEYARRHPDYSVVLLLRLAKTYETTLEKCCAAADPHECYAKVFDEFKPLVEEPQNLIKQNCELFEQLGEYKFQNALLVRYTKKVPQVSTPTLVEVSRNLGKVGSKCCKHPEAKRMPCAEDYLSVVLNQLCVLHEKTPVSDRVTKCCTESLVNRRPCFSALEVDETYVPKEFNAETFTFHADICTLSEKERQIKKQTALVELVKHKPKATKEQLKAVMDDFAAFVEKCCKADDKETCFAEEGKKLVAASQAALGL
Tyrosine-protein kinase BTK, sequence (Q06187 whole entry): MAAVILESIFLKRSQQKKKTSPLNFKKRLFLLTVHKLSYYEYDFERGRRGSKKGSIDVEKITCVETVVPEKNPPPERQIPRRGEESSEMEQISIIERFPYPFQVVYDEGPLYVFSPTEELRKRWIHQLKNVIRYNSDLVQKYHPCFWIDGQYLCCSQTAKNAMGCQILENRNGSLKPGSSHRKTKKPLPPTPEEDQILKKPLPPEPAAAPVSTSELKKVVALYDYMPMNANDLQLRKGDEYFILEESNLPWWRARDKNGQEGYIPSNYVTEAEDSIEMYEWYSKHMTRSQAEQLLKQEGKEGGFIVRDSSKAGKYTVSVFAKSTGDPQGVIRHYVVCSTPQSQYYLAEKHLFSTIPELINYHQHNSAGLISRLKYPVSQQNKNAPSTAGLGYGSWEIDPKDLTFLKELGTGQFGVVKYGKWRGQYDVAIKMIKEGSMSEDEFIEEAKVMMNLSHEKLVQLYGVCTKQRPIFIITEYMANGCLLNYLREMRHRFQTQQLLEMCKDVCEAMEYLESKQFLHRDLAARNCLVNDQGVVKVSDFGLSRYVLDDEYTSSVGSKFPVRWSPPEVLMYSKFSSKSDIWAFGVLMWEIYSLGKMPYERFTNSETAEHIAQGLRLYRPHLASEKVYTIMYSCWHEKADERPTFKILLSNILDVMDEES

In one data set the target is T1, Inhibitor of nuclear factor kappa-B kinase subunit beta (Homo sapiens, UniProt O14920).
T1 sequence (O14920 whole entry): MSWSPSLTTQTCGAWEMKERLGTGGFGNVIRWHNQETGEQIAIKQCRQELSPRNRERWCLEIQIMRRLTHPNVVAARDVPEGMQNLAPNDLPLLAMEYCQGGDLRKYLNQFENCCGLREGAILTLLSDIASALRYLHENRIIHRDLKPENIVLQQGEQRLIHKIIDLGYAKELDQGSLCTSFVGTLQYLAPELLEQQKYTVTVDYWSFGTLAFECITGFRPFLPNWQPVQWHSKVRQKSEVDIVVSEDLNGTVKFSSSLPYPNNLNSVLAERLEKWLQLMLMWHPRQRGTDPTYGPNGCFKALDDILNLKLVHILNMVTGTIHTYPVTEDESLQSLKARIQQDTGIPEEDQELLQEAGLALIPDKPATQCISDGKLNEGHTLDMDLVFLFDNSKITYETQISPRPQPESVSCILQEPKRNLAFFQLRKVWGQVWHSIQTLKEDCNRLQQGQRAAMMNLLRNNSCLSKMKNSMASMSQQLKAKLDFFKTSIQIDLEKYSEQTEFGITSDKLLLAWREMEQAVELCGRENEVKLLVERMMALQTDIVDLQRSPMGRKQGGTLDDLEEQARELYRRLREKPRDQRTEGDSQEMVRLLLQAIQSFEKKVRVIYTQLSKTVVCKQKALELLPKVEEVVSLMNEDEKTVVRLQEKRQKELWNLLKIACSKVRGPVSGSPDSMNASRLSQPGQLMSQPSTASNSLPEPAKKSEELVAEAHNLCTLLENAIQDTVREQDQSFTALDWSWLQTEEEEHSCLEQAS
As to the kind of experiment: Inhibition of IKK-beta.
Settings: not given
Compound `NC(=O)c1cc(Br)cc2c3c([nH]c12)CCCC3` gave an IC50 of 2510 nM.
Take `O=C(O)c1cc(-c2ccccc2)cc2cc[nH]c12`: the IC50 was more than 15800 nM.
The same measure, in the same setting: for `NC(=O)c1cc(-c2ccccc2)cc2cc[nH]c12` the value was 1580 nM.
On the same count and under the same terms, for `N#Cc1cccc(-c2cc(C(N)=O)c3[nH]ccc3c2)c1` the value was 1580 nM; for `CS(=O)(=O)Nc1ccc(-c2cc(C(N)=O)c3[nH]ccc3c2)cc1`, 501 nM; for `NC(=O)c1cc(-c2ccccc2Cl)cc2cc[nH]c12`, 6310 nM.
In turn, `NC(=O)c1cc(-c2cccc(Cl)c2)cc2cc[nH]c12` gave an IC50 of 794 nM.
`NC(=O)c1cc(-c2ccc(Cl)cc2)cc2cc[nH]c12`: the midpoint of inhibition, the IC50, lay at 316 nM.
The compound `NC(=O)c1cc(-c2cccc(CO)c2)cc2cc[nH]c12` showed an IC50 of 2510 nM.
On to `NC(=O)c1cc(-c2ccc(CO)cc2)cc2cc[nH]c12`, for which the IC50 is 1260 nM.
`COc1ccncc1-c1cc(C(N)=O)c2[nH]ccc2c1` gave a half-inhibitory concentration (IC50) of 1580 nM.
The compound `NC(=O)c1cc(-c2cc3ccccc3o2)cc2cc[nH]c12` showed an IC50 of 501 nM.
The same measure, in the same setting: for `NC(=O)c1cc(-c2ccccc2)cc2c(C3CCCNC3)c[nH]c12` (centres undefined) the value was 158 nM.
On the same count and under the same terms, the same measure for `NC(=O)c1cc(-c2ccccc2)cc2c(C3CCNCC3)c[nH]c12`: 501 nM; for `CC(C)S(=O)(=O)N1CCC(c2c[nH]c3c(C(N)=O)cc(-c4ccccc4)cc23)CC1`: 20 nM; for `CCS(=O)(=O)N1CCC(c2c[nH]c3c(C(N)=O)cc(-c4ccccc4)cc23)CC1`: 25.1 nM.
In the case of `NC(=O)c1cc(-c2ccccc2)cc2c(C3CCN(S(=O)(=O)c4ccc(Cl)cc4)CC3)c[nH]c12`, the half-maximal inhibitory concentration (IC50) was 398 nM.
Still for that read-out and setting: the same measure for `CCc1ccc(-c2cc(C(N)=O)c(NC(N)=O)s2)cc1`: 7.94 nM; for `CN(C)C(=O)c1cc(-c2ccccc2)cc2cc[nH]c12`: more than 15800 nM.
Same read-out and setting: for `NC(=O)c1cc(-c2cncnc2)cc2cc[nH]c12` the value was 5010 nM.

The next data set has as its target T2, Inhibitor of nuclear factor kappa-B kinase subunit alpha (Homo sapiens, UniProt O15111).
T2 sequence (O15111 whole entry): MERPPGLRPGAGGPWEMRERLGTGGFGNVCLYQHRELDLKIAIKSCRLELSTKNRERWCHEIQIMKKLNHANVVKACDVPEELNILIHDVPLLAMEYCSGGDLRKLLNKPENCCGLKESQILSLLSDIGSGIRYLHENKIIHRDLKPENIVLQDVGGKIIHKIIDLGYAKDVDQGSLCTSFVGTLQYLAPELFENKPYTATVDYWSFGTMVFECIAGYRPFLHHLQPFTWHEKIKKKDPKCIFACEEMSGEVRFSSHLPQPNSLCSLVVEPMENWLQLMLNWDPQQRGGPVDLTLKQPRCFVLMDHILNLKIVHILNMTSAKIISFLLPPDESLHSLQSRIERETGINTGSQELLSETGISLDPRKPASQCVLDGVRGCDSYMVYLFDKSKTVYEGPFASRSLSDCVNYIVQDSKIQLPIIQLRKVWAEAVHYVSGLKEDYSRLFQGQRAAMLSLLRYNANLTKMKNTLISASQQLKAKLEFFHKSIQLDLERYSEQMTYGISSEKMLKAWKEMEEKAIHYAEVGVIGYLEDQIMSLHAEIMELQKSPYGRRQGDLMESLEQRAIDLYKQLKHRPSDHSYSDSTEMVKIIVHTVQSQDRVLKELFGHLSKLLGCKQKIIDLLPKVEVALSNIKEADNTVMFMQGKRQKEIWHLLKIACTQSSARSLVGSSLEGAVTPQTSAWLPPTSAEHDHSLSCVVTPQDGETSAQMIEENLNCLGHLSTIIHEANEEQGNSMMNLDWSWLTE
As to the kind of experiment: Inhibition of IKK-alpha.
Settings: not given
In short, it runs like this:
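Done the same way as the IKK-β TR-FRET assay but with 6-His-tagged full-length IKK-α. Buffer is 50 mM HEPES, 10 mM MgCl₂, 1 mM CHAPS pH 7.4, 1 mM DTT, 0.01% w/v BSA. GST-IκBα substrate 25 nM final, ATP 1 μM final, DMSO below 5% final. Error about ±0.3 log units.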
In turn, `NC(=O)c1cc(-c2ccccc2)cc2cc[nH]c12` had an IC50 of 10000 nM.
Compound `N#Cc1cccc(-c2cc(C(N)=O)c3[nH]ccc3c2)c1` gave an IC50 of 10000 nM.
The same measure, in the same setting: the same measure for `CS(=O)(=O)Nc1ccc(-c2cc(C(N)=O)c3[nH]ccc3c2)cc1`: 3980 nM; for `NC(=O)c1cc(-c2ccccc2Cl)cc2cc[nH]c12`: more than 15800 nM.
On the same count and under the same terms, the same measure for `NC(=O)c1cc(-c2cccc(Cl)c2)cc2cc[nH]c12`: 5010 nM; for `NC(=O)c1cc(-c2ccc(Cl)cc2)cc2cc[nH]c12`: 6310 nM.
`NC(=O)c1cc(-c2cccc(CO)c2)cc2cc[nH]c12`: the midpoint of inhibition, the IC50, lay at 15800 nM.
The same measure, in the same setting: the same measure for `NC(=O)c1cc(-c2ccc(CO)cc2)cc2cc[nH]c12`: 15800 nM.
On the same count and under the same terms, for `COc1ccncc1-c1cc(C(N)=O)c2[nH]ccc2c1` the value was 12600 nM.
Same read-out and setting: the same measure for `NC(=O)c1cc(-c2cc3ccccc3o2)cc2cc[nH]c12`: 3980 nM; for `NC(=O)c1cc(-c2ccccc2)cc2c(C3CCCNC3)c[nH]c12` (centres undefined): 1580 nM; for `NC(=O)c1cc(-c2ccccc2)cc2c(C3CCNCC3)c[nH]c12`: 10000 nM.
The compound `CC(C)S(=O)(=O)N1CCC(c2c[nH]c3c(C(N)=O)cc(-c4ccccc4)cc23)CC1` showed an IC50 of 3160 nM.
Still for that read-out and setting: for `CCS(=O)(=O)N1CCC(c2c[nH]c3c(C(N)=O)cc(-c4ccccc4)cc23)CC1` the value was 2000 nM.
On the same count and under the same terms, for `NC(=O)c1cc(-c2ccccc2)cc2c(C3CCN(S(=O)(=O)c4ccc(Cl)cc4)CC3)c[nH]c12` the value was 7940 nM; for `NC(=O)c1cc(-c2cncnc2)cc2cc[nH]c12`, 15800 nM.

The test system of the next data set is PBMC. Put plainly: Antiinflammatory activity in human PBMC assessed as inhibition of LPS-induced TNF-alpha production. The class given is functional, cell-based.
Settings: not given
In short, it runs like this:
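Human peripheral blood mononuclear cells stimulated with LPS. Read-out is inhibition of TNF-α production, reported as pIC50.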
As for `NC(=O)c1cc(-c2ccccc2)cc2c(C3CCCNC3)c[nH]c12` (centres undefined), the IC50 is 631 nM.

In a further data set the target is T3, Inhibitor of nuclear factor kappa-B kinase subunit epsilon (Homo sapiens, UniProt Q14164).
T3 sequence (Q14164 whole entry): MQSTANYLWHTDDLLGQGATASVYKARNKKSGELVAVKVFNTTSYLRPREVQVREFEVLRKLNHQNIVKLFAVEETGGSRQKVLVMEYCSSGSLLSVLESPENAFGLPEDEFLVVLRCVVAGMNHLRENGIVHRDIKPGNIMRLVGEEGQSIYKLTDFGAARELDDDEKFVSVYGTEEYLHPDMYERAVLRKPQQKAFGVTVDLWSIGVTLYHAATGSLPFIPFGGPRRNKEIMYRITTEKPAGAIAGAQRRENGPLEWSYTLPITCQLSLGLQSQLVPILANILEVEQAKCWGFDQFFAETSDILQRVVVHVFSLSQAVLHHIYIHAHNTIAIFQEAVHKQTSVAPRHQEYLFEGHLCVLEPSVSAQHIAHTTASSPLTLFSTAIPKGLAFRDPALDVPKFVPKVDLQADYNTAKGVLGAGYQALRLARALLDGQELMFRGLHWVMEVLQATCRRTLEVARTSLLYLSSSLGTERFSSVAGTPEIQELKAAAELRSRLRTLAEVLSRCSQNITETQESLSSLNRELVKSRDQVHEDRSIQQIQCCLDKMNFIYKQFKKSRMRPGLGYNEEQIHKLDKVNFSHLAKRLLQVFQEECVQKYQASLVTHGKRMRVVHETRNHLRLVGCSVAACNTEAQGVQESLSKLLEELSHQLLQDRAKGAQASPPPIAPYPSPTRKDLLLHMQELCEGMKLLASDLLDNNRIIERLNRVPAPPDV
As to the kind of experiment: Inhibition of IKK-epsilon.
Settings: not given
As for `NC(=O)c1cc(-c2ccccc2)cc2c(C3CCCNC3)c[nH]c12` (centres undefined), the IC50 was more than 3160 nM.

Another data set deals with T4, Serine/threonine-protein kinase TBK1 (Homo sapiens, UniProt Q9UHD2).
T4 sequence (Q9UHD2 whole entry): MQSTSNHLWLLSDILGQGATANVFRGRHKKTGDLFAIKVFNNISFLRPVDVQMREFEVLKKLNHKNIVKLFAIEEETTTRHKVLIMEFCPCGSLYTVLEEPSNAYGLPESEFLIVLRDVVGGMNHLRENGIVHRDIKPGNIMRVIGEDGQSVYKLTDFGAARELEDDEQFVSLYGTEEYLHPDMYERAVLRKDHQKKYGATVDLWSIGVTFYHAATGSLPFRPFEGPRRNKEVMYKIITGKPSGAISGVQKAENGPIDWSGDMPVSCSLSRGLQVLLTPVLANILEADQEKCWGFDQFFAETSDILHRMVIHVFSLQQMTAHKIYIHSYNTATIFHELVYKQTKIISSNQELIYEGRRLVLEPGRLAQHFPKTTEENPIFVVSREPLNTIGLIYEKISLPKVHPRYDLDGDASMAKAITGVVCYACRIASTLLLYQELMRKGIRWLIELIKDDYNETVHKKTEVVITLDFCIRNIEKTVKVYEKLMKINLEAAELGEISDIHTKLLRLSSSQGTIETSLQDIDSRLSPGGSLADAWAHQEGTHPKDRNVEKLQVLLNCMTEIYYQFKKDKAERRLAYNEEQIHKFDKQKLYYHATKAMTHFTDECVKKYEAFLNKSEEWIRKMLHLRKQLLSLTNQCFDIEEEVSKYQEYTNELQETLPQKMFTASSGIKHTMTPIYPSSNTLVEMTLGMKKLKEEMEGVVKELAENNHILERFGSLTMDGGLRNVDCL
Put plainly: Inhibition of TBK-1.
Settings: not given
The compound `NC(=O)c1cc(-c2ccccc2)cc2c(C3CCCNC3)c[nH]c12` (centres undefined) gave a 50% inhibitory concentration (IC50) of more than 3160 nM.

In another data set the target is Macrophage colony-stimulating factor 1 receptor (Homo sapiens, UniProt P07333). As to the kind of experiment: Inhibition of c-FMS.
Macrophage colony-stimulating factor 1 receptor, sequence (P07333 whole entry): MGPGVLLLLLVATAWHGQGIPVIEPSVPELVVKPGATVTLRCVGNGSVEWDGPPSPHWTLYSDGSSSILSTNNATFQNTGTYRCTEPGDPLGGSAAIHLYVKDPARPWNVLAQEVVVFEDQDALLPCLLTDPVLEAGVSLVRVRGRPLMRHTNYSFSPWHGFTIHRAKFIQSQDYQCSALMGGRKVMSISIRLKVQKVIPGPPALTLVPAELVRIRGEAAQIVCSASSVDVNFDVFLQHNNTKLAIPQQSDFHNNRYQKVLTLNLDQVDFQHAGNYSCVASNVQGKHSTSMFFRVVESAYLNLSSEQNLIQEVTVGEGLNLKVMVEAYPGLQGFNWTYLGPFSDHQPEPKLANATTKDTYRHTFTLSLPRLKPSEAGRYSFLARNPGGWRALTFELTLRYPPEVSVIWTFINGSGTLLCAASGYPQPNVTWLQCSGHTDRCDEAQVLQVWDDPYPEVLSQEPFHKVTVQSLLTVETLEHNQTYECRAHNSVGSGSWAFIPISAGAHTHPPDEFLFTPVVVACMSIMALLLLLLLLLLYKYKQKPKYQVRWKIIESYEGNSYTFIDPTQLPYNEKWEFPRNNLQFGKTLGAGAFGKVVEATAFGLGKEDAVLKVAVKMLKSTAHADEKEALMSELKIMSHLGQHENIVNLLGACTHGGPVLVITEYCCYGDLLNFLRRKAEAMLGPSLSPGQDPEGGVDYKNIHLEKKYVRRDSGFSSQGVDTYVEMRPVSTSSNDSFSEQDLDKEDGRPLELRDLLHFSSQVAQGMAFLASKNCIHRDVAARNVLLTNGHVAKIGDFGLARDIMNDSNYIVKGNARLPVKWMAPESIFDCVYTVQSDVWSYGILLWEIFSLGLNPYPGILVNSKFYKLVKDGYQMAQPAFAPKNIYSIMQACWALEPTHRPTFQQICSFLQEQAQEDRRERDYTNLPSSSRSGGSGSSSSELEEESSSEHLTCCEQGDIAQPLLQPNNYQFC
Settings: not given
The compound `NC(=O)c1cc(-c2ccccc2)cc2c(C3CCCNC3)c[nH]c12` (centres undefined) gave an IC50 of 1580 nM.

A further data set concerns the target Tyrosine-protein kinase BTK (Homo sapiens, UniProt Q06187). As to the kind of experiment: Inhibition of BTK.
Settings: not given
For the compound `NC(=O)c1cc(-c2ccccc2)cc2c(C3CCCNC3)c[nH]c12` (centres undefined), the IC50 was 1260 nM.

System in a further data set: not listed separately
As to the kind of experiment: Aqueous solubility of the compound.
Settings: not given
The class given is physicochemical.
For `NC(=O)c1cc(-c2ccccc2)cc2c(C3CCCNC3)c[nH]c12` (centres undefined), the solubility stood at 136 µg/mL (≈ 426 µM).

Another data set addresses serum albumin (Homo sapiens, UniProt P02768). Put plainly: Binding affinity to human serum albumin. The following applies: read-out: PB. Type of data set: ADME.
With `NC(=O)c1cc(-c2ccccc2)cc2c(C3CCCNC3)c[nH]c12` (centres undefined), the fraction unbound came to 0.09.

System in a further data set: not listed separately
Put plainly: Oral bioavailability in rat. Type of data set: ADME, organism-based. Particulars: in vivo.
`NC(=O)c1cc(-c2ccccc2)cc2c(C3CCCNC3)c[nH]c12` (centres undefined) returned a bioavailability of 22%.

Source of the values: ChEMBL document CHEMBL1759890, “3,5-Disubstituted-indole-7-carboxamides: the discovery of a novel series of potent, selective inhibitors of IKK-β” (Bioorg Med Chem Lett, 2011).
